Assay results published in ChEMBL document CHEMBL4680077, “Differentiation of skeletal osteogenic progenitor cells to osteoblasts with 3,4-diarylbenzopyran based amide derivatives: Novel osteogenic agents” (Eur J Med Chem, 2016).
Active and inactive are the calls of the source. The calls are words filed in the database; no cut-off is given here.

What was measured:
[1] = Acute toxicity in Swiss albino mouse assessed as absolute testes weight at 300 mg/kg, po measured after 7 days (reference value: 0.15+/- 0.01 g); format: organism-based; conditions: in vivo, 168 h, time 7 day
Mus musculus = experiment: In vivo osteogenic activity in ovariectomized BALB/c mouse assessed as increase in femur bone volume density at 1 to 10 mg/kg, po via gavage administered for 1 month by microCT imaging analysis; format: functional, organism-based; conditions: dose 1-10 mg/kg, time 1.0 months
In short: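 Ovariectomized female balb/c mice, 8 weeks old, 10 per group, received 1.0 or 10.0 mg kg-1 once daily by oral gavage (gum acacia vehicle) for 4 weeks, alongside sham and Ovx vehicle groups. Femurs were scanned by microCT. BV/TV, Tb.N and Tb.Sp were derived by the mean intercept length method. Mean ± SE.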

[2] = Acute toxicity in Swiss albino mouse assessed as absolute heart weight at 5 mg/kg, po measured after 7 days (reference value: 0.12 g); format: organism-based; conditions: in vivo, 168 h, time 7 day
[3] = Acute toxicity in Swiss albino mouse assessed as relative lung weight at 300 mg/kg, po measured after 7 days (reference value: 0.70 +/- 0.08 %); format: organism-based; conditions: in vivo, 168 h, time 7 day
[4] = Acute toxicity in Swiss albino mouse assessed as relative uterus weight at 5 mg/kg, po measured after 7 days (reference value: 1.63 +/- 0.71 %); format: organism-based; conditions: in vivo, 168 h, time 7 day
[5] = Acute toxicity in Swiss albino mouse assessed as SGOT level at 5 mg/kg, po measured after 7 days (reference value: 31.99 +/- 3.37 U/L); format: organism-based; conditions: in vivo, 168 h, time 7 day
[6] = Acute toxicity in Swiss albino mouse assessed as absolute uterus weight at 300 mg/kg, po measured after 7 days (reference value: 0.27+/- 0.07 g); format: organism-based; conditions: in vivo, 168 h, time 7 day
[7] = Acute toxicity in Swiss albino mouse assessed as haemoglobin level at 1000 mg/kg, po measured after 7 days (reference value: 10.86 +/- 0.87 g/dL); format: organism-based; conditions: in vivo, 168 h, time 7 day
[8] = Acute toxicity in Swiss albino mouse assessed as haemoglobin level at 50 mg/kg, po measured after 7 days (reference value: 10.86 +/- 0.87 g/dL); format: organism-based; conditions: in vivo, 168 h, time 7 day
[9] = Acute toxicity in Swiss albino mouse assessed as monocyte count at 1000 mg/kg, po measured after 7 days (reference value: 12.58 +/- 2.86 %); format: organism-based; conditions: in vivo, 168 h, time 7 day
[10] = Acute toxicity in Swiss albino mouse assessed as absolute spleen weight at 300 mg/kg, po measured after 7 days (reference value: 0.17 +/- 0.03 g); format: organism-based; conditions: in vivo, 168 h, time 7 day
[11] = AUC (0 to infinity) in Sprague-Dawley rat at 1 mg/kg, po measured upto 24 hrs by LC-MS/MS analysis; format: ADME, organism-based; parameters: route oral, dose 1 mg/kg, time <=24; conditions: in vivo
In short: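 Female Sprague-Dawley rats (n = 4 per route), fasted overnight; 1 mg/kg oral (0.25% CMC) or i.v. tail-vein bolus (DMSO-PEG400-ethanol-water). Plasma was sampled to 24 h and assayed by LC-MS/MS (0.5-200 ng/mL). Non-compartmental AUC0-∞ = AUC0-t + Clast/kel; mean ± S.D.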

[12] = Acute toxicity in Swiss albino mouse assessed as observational changes at 5 to 1000 mg/kg, po measured after 7 days; format: organism-based; conditions: in vivo, 168 h, dose 5-1000 mg/kg, time 7 day
In short: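 Acute oral toxicity per OECD guidelines 420, 423 and 425. Swiss albino mice received a single oral dose at 5, 50, 300 or 1000 mg kg1 body weight, with vehicle controls. Animals were watched for morbidity, mortality and observational changes over 7 days. Tail-vein blood was then taken for hematology and serum biochemistry. Organs were inspected at sacrifice. n = 6 per group.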

[13] = Acute toxicity in Swiss albino mouse assessed as albumin level at 1000 mg/kg, po measured after 7 days (reference value: 3.24 +/- 0.30 g/dL); format: organism-based; conditions: in vivo, 168 h, time 7 day
[14] = Acute toxicity in Swiss albino mouse assessed as serum protein level at 50 mg/kg, po measured after 7 days (reference value: 0.66 +/- 0.01 mg/ml); format: organism-based; conditions: in vivo, 168 h, time 7 day
[15] = AUC (0 to 24 hrs) in Sprague-Dawley rat at 1 mg/kg, iv measured upto 24 hrs by LC-MS/MS analysis; format: ADME, organism-based; parameters: route intravenous, dose 1 mg/kg, time <=24; conditions: in vivo
In short: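 Female Sprague-Dawley rats (n = 4 per route), fasted overnight (12-14 h); 1 mg/kg orally in 0.25% CMC suspension, or an i.v. tail-vein bolus in DMSO-PEG400-ethanol-water (4:3:1:2). Retro-orbital blood was taken up to 24 h, and plasma was extracted with n-hexane (halofantrine IS). LC-MS/MS linear range 0.5-200 ng/mL. AUC0-24 was calculated by the linear trapezoidal rule, non-compartmental; mean ± S.D.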

[16] = Acute toxicity in Swiss albino mouse assessed as SGOT level at 50 mg/kg, po measured after 7 days (reference value: 31.99 +/- 3.37 U/L); format: organism-based; conditions: in vivo, 168 h, time 7 day
[17] = Acute toxicity in Swiss albino mouse assessed as WBC count per thousand/mm3 at 1000 mg/kg, po measured after 7 days (reference value: 6.84 +/- 0.83 /mm3); format: organism-based; conditions: in vivo, 168 h, time 7 day
[18] = Acute toxicity in Swiss albino mouse assessed as basophil count at 1000 mg/kg, po measured after 7 days (reference value: 1.50 +/- 0.29 %); format: organism-based; conditions: in vivo, 168 h, time 7 day
[19] = Acute toxicity in Swiss albino mouse assessed as WBC count per thousand/mm3 at 50 mg/kg, po measured after 7 days (reference value: 6.84 +/- 0.83 /mm3); format: organism-based; conditions: in vivo, 168 h, time 7 day
[20] = Acute toxicity in Swiss albino mouse assessed as absolute liver weight at 1000 mg/kg, po measured after 7 days (reference value: 1.11 +/- 0.04 g); format: organism-based; conditions: in vivo, 168 h, time 7 day
[21] = Clearance in Sprague-Dawley rat at 1 mg/kg, iv measured upto 24 hrs by LC-MS/MS analysis; format: ADME, organism-based; conditions: in vivo
[22] = Acute toxicity in Swiss albino mouse assessed as relative heart weight at 5 mg/kg, po measured after 7 days (reference value: 0.51 +/- 0.02 %); format: organism-based; conditions: in vivo, 168 h, time 7 day
[23] = Acute toxicity in Swiss albino mouse assessed as relative liver weight at 1000 mg/kg, po measured after 7 days (reference value: 6.81 +/- 2.14 %); format: organism-based; conditions: in vivo, 168 h, time 7 day
[24] = Acute toxicity in Swiss albino mouse assessed as body weight at 5 mg/kg, po measured on day 7 (reference value: 22.75 +/- 0.38 g); format: organism-based; conditions: in vivo, 168 h, time 7 day
[25] = Acute toxicity in Swiss albino mouse assessed as relative uterus weight at 50 mg/kg, po measured after 7 days (reference value: 1.63 +/- 0.71 %); format: organism-based; conditions: in vivo, 168 h, time 7 day
[26] = Acute toxicity in Swiss albino mouse assessed as relative ovary weight at 300 mg/kg, po measured after 7 days (reference value: 0.07 +/- 0.02 %); format: organism-based; conditions: in vivo, 168 h, time 7 day
[27] = Acute toxicity in Swiss albino mouse assessed as triglycerides level at 300 mg/kg, po measured after 7 days (reference value: 58.51 +/- 10.82 mg/dL); format: organism-based; conditions: in vivo, 168 h, time 7 day
[28] = Acute toxicity in Swiss albino mouse assessed as relative kidney weight at 1000 mg/kg, po measured after 7 days (reference value: 1.25 +/- 0.08 %); format: organism-based; conditions: in vivo, 168 h, time 7 day
[29] = Acute toxicity in Swiss albino mouse assessed as tissue protein level at 5 mg/kg, po measured after 7 days (reference value: 0.029 +/- 0.004 mg/ml); format: organism-based; conditions: in vivo, 168 h, time 7 day

CCCCN(C)C(=O)CCCCOc1ccc([C@H]2c3ccc(OC)cc3OC(C)(C)[C@@H]2c2ccccc2)cc1
Activity [1]: 0.14 g
Activity (Mus musculus): Active
Activity [2]: 0.12 g
Activity [3]: 0.73%
Activity [4]: 1.77%
Activity [5]: 33.05 U/L
Activity [6]: 0.33 g
Activity [7]: 11.35 g/dL
Activity [8]: 13.14 g/dL
Activity [9]: 12.27%
Activity [10]: 0.13 g
AUC [11]: 119.404 ng·h/mL
Activity [12]: Non-Toxic
Activity [13]: 3.98 g/dL
Activity [14]: 0.74 mg/mL
AUC(0-t) [15]: 852 ng·h/mL
Activity [16]: 40.13 U/L
Activity [17]: 5.1 /mm3
Activity [18]: 1.75%
Activity [19]: 5.69 /mm3
Activity [20]: 1.07 g
clearance [21]: 18.4 mL/min/kg
Activity [22]: 0.48%
Activity [23]: 5.28%
Activity [24]: 24.25 g
Activity [25]: 1.17%
Activity [26]: 0.29%
Activity [27]: 57.55 mg/dL
Activity [28]: 1.44%
Activity [29]: 0.035 mg/mL
